Screening data (PubChem)
CHO parental Ca – counter-screen: ATP calcium response change in parental CHO cells; AID 463079; inhibition, % at 5.6 µM; 330,000 compounds, 0.63% hits; parental CHO-K1, ATP-induced calcium, Fluo-8 fluorescence;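 active means inhibition above that plate's mean sample inhibition plus 3 SD, cut at about 26% in these data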;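 further: 0% = ATP-challenged DMSO wells and 100% = DMSO wells without ATP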
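material = parental CHO cells | also added = ATP as calcium-mobilizing challenge | dosing = single point at 5.6 µM | detection = intracellular calcium via Fluo-8 no-wash fluorescent dye | read-out = % inhibition | benchmarks = low control ATP plus DMSO, high control DMSO only | repeats = one well per compound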
OX1R antag-1 – blocks the human orexin 1 receptor. O43613. OX1R-expressing cells, FRET antagonist read-out. inhibition, % at 6.6 µM. 330,000 compounds, 1.8% hits. AID 485270; in the data active means inhibition mostly above about 38%, no sharp cut-off; inactive means mostly below about 40%;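 further: 0% = agonist challenge alone and 100% = reference antagonist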
Target sequence (O43613 whole entry, looked up): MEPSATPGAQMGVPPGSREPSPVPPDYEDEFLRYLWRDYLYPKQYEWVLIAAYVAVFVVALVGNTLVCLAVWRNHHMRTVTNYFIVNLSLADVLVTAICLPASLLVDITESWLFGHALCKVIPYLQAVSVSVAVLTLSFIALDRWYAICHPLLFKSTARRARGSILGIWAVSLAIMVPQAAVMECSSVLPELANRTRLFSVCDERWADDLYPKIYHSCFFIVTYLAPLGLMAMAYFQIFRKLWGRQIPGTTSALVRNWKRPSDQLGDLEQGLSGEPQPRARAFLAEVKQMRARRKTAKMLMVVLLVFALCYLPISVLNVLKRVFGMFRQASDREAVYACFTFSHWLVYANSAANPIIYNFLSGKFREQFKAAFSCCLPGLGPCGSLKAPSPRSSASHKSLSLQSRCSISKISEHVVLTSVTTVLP
OX1R antag-2 – human HCRTR1 antagonism. 330,000 compounds, 0.43% hits. inhibition, % at 5 µM. CHO/OX1R cells, Fluo-8 calcium fluorescence, orexin A;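 active means inhibition above its plate's threshold, mean inhibition of all tested compounds on the plate plus 3 SD, cut at about 37% in these data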;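 further: 0% = orexin A challenge wells and 100% = SB-334867-A antagonist wells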
CHO-K1 Ca antag – counter-screen for M1 antagonists: effect in parental CHO-K1 cells | ATP-induced calcium, Fluo-8 fluorescence | inhibition, % at 3 µM | 360,000 compounds, 0.6% hits;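 active means inhibition above a per-plate cutoff, the plate's mean sample inhibition plus 3 SD, cut at about 24% in these data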;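 further: 0% = DMSO plus EC80 ATP and 100% = DMSO alone without ATP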
M1 ag parental – M1 agonist counterscreen hit in parental CHO-K1 cells. Fluo-8 calcium fluorescence; scaled to maximal ATP response, vehicle zero. 360,000 compounds, 0.48% hits. AID 602248. activation, % at 3 µM; in the data active means activation above about 15%;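 further: untransfected CHO-K1 host cells lacking M1 receptor as counterscreen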
M1 PAM parental – M1 PAM counterscreen hit in parental CHO-K1 cells. ATP EC20, Fluo-8 calcium fluorescence; 0% at ATP EC20, 100% at ATP max. activation, % at 3 µM. 360,000 compounds, 0.02% hits. AID 602247;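 active means activation above the run cutoff, the mean activation of all test compounds plus 3 SD, cut at about 40% in these data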;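 further: peak over basal fluorescence ratio in a 140 s read after ATP addition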
Active calls of the source: *; / = no result shown. Shown are actives, neighbours in structure and some others; about 2.9% of the full set was active somewhere.

SMILES | CHO parental Ca | OX1R antag-1 | OX1R antag-2 | CHO-K1 Ca antag | M1 ag parental | M1 PAM parental
O=C(Nc1ccc(S(=O)(=O)Nc2ncccn2)cc1)C(F)(F)F | -1 | 13 | 8 | -5 | 0 | 10
CCCn1c(=N)c(C#N)cc2c(=O)n3ccccc3nc21 | -2 | 47* | 9 | -11 | 1 | 22
Cc1cccc(OCC(=O)NCc2n[nH]c(=O)c3ccccc23)c1 | 0 | 11 | -7 | 0 | 1 | 12
Cc1cccc(-c2nc(CNC(=O)c3ccco3)cs2)c1 | -8 | 0 | -15 | -5 | 0 | -13
CCOC(=O)n1ccc(C(=O)Nc2ccccc2F)n1 | 29* | 7 | -7 | -9 | 0 | 8
CC(OC(=O)c1nc(Cl)ccc1Cl)C(=O)c1ccccc1 (stereo unspecified) | 3 | 14 | -18 | 0 | 0 | 8
COc1ccc(-c2cc(N)n(S(=O)(=O)Cc3ccccc3)n2)c(OC)c1 | -19 | 61* | 0 | -6 | 1 | 8
Cc1cccc(C(=O)O/N=C2/CC3CCC2(C)C3(C)C)c1 (stereo unspecified) | 31* | 13 | -37 | -5 | 0 | 12
O=C(CCCn1c(SCC(=O)NC2CCCCC2)nc2ccccc2c1=O)NCC1CCCO1 (stereo unspecified) | -5 | 11 | -29 | 6 | 0 | 5
Cc1cc2ccccn2c1C(=O)c1ccncc1 | 3 | 32* | 1 | -7 | 1 | 9
CCN(CC)CCN(C(=O)c1cc2c(ccc3ccccc32)oc1=O)c1nc2cc3c(cc2s1)OCCO3 | -15 | 24 | -25 | -4 | 0 | 9
Fc1ccc2[nH]c3c(N4CCN(c5ccccc5)CC4)ncnc3c2c1 | 59* | 118* | 68* | 27* | 11 | -5
COC(=O)CN1C(=O)[C@H]2[C@@H](c3ccc(C)o3)N3C(=O)CN(Cc4ccccc4)C(=O)[C@@]3(C)[C@H]2C1=O | -14 | 6 | 5 | 4 | 0 | -11
COc1ccccc1NC(=O)CSc1nc2ncccc2[nH]1 | -19 | 9 | -22 | -30 | 4 | -1
COc1cc(CO)ccc1Oc1nc2ccccc2n2cnnc12 | -7 | 2 | -12 | 3 | 1 | 13
COc1ccccc1OCC(=O)OCC(=O)NCCN1C(=O)CSC1=O | 9 | 12 | 0 | 21 | 0 | 5
CC(=O)c1sc(NC(=O)c2cc(-c3ccccc3)nn2-c2ccccc2)nc1C | -18 | 66* | -5 | 3 | 1 | 7
Cn1c(=O)c(NCCO)c2c3c(cccc31)C(=O)c1ccccc1-2 | 96* | 74 | 103* | 18 | 34* | -3
COc1cc(/C=C(\C#N)C(N)=O)ccc1OCc1c(C)no[n+]1[O-] | 1 | 2 | -6 | -12 | 3 | 16
O=[N+]([O-])c1cccnc1Sc1ccc(F)cc1 | 4 | 9 | -7 | 22 | 0 | -25
CCc1nnc(NS(=O)(=O)c2ccc(Nc3ccc4nonc4c3[N+](=O)[O-])cc2)s1 | -8 | 49* | -20 | 29* | -1 | -17
CC(OC(=O)c1n[nH]c2ccccc12)C(=O)Nc1ccccc1[N+](=O)[O-] (stereo unspecified) | -25 | 36* | 12 | 3 | 1 | -2
COc1ccc(N(CC(=O)NCCC2=CCCCC2)S(=O)(=O)c2ccccc2)cc1OC | -15 | 54 | 2 | -11 | 1 | 11
Clc1cccc(Cl)c1Cn1ccc(C2CC2)n1 | 4 | 11 | -4 | 4 | 16* | 6
O=C(Nc1ccccc1)c1ccc(Nc2c([N+](=O)[O-])cc([N+](=O)[O-])c3ccccc23)cc1 | 7 | 10 | 10 | -2 | -1 | -1
SMILES | CHO parental Ca | OX1R antag-1 | OX1R antag-2 | CHO-K1 Ca antag | M1 ag parental | M1 PAM parental
CCOc1ccc(-c2nc(-c3cccs3)c(CC(=O)O)s2)cc1OC | -4 | 38* | -7 | -6 | 0 | 4
Cc1ccc(S(=O)(=O)N2CCC(=O)N(CCOCc3ccc(C(F)(F)F)cc3)CC2)cc1 | 49* | 45 | -20 | 0 | 9 | -3
COc1ccc(CCNc2ncnc3sc(C)cc23)cc1OC | / | / | / | 32* | 14 | -12
O=C(NC1CCN(Cc2ccccc2)CC1)C1CCCN(S(=O)(=O)c2cccc3nonc23)C1 (stereo unspecified) | -19 | 70* | -19 | -8 | 1 | 21
COc1cccc(C(=O)Nc2cc(C)c3c(=O)oc4ccccc4c3n2)c1 | -18 | 45* | -28 | -7 | 1 | 15
COCCN1C(=O)COc2ccccc2C1C(=O)NC1CCCCC1 (stereo unspecified) | / | / | / | 3 | 0 | -14
COc1ccc(C2C(C)C(=O)C(C)C(c3ccc(OC)cc3)N2N=O)cc1 (stereo unspecified) | / | / | / | -7 | 0 | 9
CCCN1C(=O)/C(=C\C=C2/C=CN(CC)c3ccccc32)SC1=S | -5 | 26 | 1 | -1 | 0 | -2
O=C(Nc1cccnc1)c1ccc(-c2ccccc2)cc1 | -8 | 20 | -12 | -6 | 5 | 16
C/C(Cn1nnc([N+](=O)[O-])n1)=N\NC(=O)c1ccccc1Cl | -9 | 42* | 8 | -31 | 2 | 21
CCC(C(=O)NC1CCCCCC1)n1nc(C)c2c(C)n(-c3ccccc3)nc2c1=O (stereo unspecified) | -22 | 14 | -23 | 12 | -1 | -2
Cc1cc(C)nc(/N=C(\N)Nc2ccc(S(=O)(=O)Nc3nc(C)cc(C)n3)cc2)n1 | -16 | 32 | -15 | / | / | /
Cc1ccc(NC(=O)CN(C)S(=O)(=O)c2cccc3cccnc23)cc1C | -10 | 39* | -20 | 7 | 5 | 10
O=C(O)c1ccc(NCc2cccnc2)c([N+](=O)[O-])c1 | 2 | 55* | -4 | -20 | 0 | 17
O=C1/C(=C\c2cccc([N+](=O)[O-])c2O)SC(=S)N1Cc1ccccc1 | 18 | 22 | 0 | -9 | 1 | -20
O=[N+]([O-])c1ccc(Sc2cccc[n+]2[O-])c2nonc12 | / | / | / | 88* | 0 | -25
O=C(NNC(=S)Nc1ccc(Br)cc1)c1ccccc1 | / | / | / | -1 | 3 | -13
COC(=O)COc1ccc(C(=O)Cn2c(NCCCO)nc3ccccc32)cc1 | -16 | 2 | -2 | -6 | 1 | 14
CCCOc1ccc(C(=O)Nc2ccc(N3CCOCC3)cc2N2CCOCC2)cc1OCC | / | / | / | -4 | 1 | 14
CC(Oc1ccc(Cl)cc1)C(=O)NNC(=S)NC(=O)c1ccco1 (stereo unspecified) | -1 | -3 | 6 | -3 | 32* | 6
CCC(C)n1c(=N)c(C#N)cc2c(=O)n3ccccc3nc21 (stereo unspecified) | -8 | 18 | -14 | 3 | 1 | 7
O=C1NC[C@H](CCCCN2C[C@H](Cc3ccccc3)N(Cc3ccccc3)C(=O)C2=O)N(CC2CCCCC2)C1=O | / | / | / | -5 | 0 | -4
